Most compounds without a hit are left out; they make up all but 3.7% or so of the library.
KCNK9 block: KCNK9 potassium channel inhibitors, primary screen, HEK293 cells, thallium flux | Potassium channel subfamily K member 9 (Homo sapiens), Q9NPC2 | FluxOR thallium flux fluorescence; stronger effect = lower value | B-score at 10 µM | 310,000 tested, 1.2% active | AID 488922, 2010;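 active means ratio B-score over 3 SD below the library mean, with starting fluorescence within 5 SD of its mean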;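 further: negative B-score means less thallium flux so channel inhibition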
Target sequence (Q9NPC2 whole entry, looked up): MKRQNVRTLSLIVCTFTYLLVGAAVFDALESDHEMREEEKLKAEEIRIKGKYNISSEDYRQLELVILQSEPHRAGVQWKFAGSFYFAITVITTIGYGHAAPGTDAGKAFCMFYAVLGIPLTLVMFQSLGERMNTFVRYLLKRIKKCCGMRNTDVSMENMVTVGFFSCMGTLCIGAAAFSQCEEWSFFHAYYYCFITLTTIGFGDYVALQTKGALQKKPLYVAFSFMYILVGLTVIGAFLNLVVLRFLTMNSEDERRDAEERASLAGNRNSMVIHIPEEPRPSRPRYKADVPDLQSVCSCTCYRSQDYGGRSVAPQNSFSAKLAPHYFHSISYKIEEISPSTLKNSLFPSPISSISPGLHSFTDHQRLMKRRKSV
KCNK3 block: human KCNK3 channel inhibitors, primary screen, CHO cells, FluxOR thallium flux, B-score. Potassium channel subfamily K member 3 (Homo sapiens), O14649. FluxOR fluorescence; stronger effect = lower value. AID 602410, 2012. 340,000 tested, 0.84% active. B-score at 10 µM;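 active means B-score under library mean minus 4 SD, starting fluorescence ratio at most library mean plus 5 SD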;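 further: more negative B-score means stronger inhibition of thallium flux through KCNK3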
Kir21 inh: inhibitors of mouse Kir2.1 inward-rectifier potassium channel; Inward rectifier potassium channel 2 (Mus musculus), P35561; 310,000 tested, 0.85% active; B-score at 10 µM; HEK293-Kir2.1, FluxOR thallium flux fluorescence; stronger effect = lower value; AID 1672, 2009;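 active means fluorescence ratio B-score at or below minus 3 SD of library scores, with starting-brightness B-score within 2 SD, cut at about -4.2 in these data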;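 further: channel flux triggered by added potassium and thallium sulfate stimulus; B-score of peak minus minimum fluorescence over baseline after thallium stimulus; more negative B-score means stronger Kir2.1 block with less thallium influx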
KCNQ1 pot: potentiators or activators of KCNQ1 channel, primary screen, cell-based, thallium flux, high-throughput; 310,000 tested, 0.35% active; Potassium voltage-gated channel subfamily KQT member 1 (Homo sapiens), P51787; CHO-K1 KCNQ1, thallium flux FluxOR fluorescence; stronger effect = higher value; B-score at 10 µM; AID 2648, 2010;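 active means fluorescence ratio B-score, a plate-corrected score, at least three library SD, with initial intensity B-score within 5 SD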
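System: Stable KCNQ1 CHO-K1 line | Incubation: 90 min dye loading and 20 min compound exposure, both at room temperature | Measure: Ratio B score | Medium: Assay buffer for compound exposure, DMSO matched across wells | Compound dosing: Single-concentration screen | Probe or stimulus: K+/Tl+ depolarizing stimulus | Measured by: Kinetic FluxOR fluorescence, 10 s baseline plus 110 s post-stimulus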
hERG protect: hERG rescue from dofetilide block, primary screen, cell-based, CHO-hERG, FluxOR thallium flux, dofetilide IC70; Voltage-gated inwardly rectifying potassium channel KCNH2 (Homo sapiens), Q12809; dofetilide IC70 present; activation (rescue from dofetilide block), less the hit threshold, % at 10 µM; 310,000 tested, 0.51% active;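 active means activation above the mean of controls blocked by dofetilide plus 5 SD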;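 further: thallium influx through hERG after potassium depolarization seen as dye fluorescence rise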
KCNQ1 block: inhibitors of human KCNQ1 channel, primary screen, cell-based, thallium flux, high-throughput. Potassium voltage-gated channel subfamily KQT member 1 (Homo sapiens), P51787. CHO-K1 KCNQ1, FluxOR thallium flux fluorescence; stronger effect = higher value. B-score at 10 µM. 310,000 tested, 1.3% active. AID 2642, 2010;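 active means compounds whose thallium flux B-score, printed positive for inhibition, exceeds three library SD while starting fluorescence stays within three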;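 further: channel opened by potassium depolarization with thallium stimulus after 20 min compound exposure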
* = called active by the depositor; i = inactive; . = not tested or not shown.

SMILES	KCNK9 block	KCNK3 block	Kir21 inh	KCNQ1 pot	hERG protect	KCNQ1 block
COc1ccc(-c2cc(C(=O)OCC(=O)N3CCOCC3)c3ccccc3n2)cc1	.	i	.	.	.	.
CCN(CC)c1ccc(/C=C/C(=O)c2cccnc2)cc1	i	i	-1.2	i	-11	i
C=CCn1c(COc2ccccc2)nnc1SCc1ccc(C#N)cc1	i	i	-11*	i	-5	i
Cc1ccc(S(=O)(=O)/N=C(\c2ccccc2)N(C)S(=O)(=O)c2ccc(C)cc2)cc1	i	i	0.46	i	-8	i
CSc1ccc(C=NNc2ccc(S(=O)(=O)Nc3ccccc3C(=O)O)cc2[N+](=O)[O-])cc1	.	i	.	.	.	.
N#C/C(=C\C=C\c1ccccc1[N+](=O)[O-])C(=O)NCc1ccccc1	i	i	-0.06	i	-14	i
Cc1cc(SCc2ccc(Br)cc2)nc(=O)[nH]1	i	i	0.06	i	-6	i
CC(=O)N1CCc2cc(S(=O)(=O)NC(C(=O)NC(C)c3ccccc3)C(C)C)ccc21 (configuration not stated)	i	i	2.1	i	-5	i
CCCc1cnc(NCCNCC(O)COc2ccc(Cl)c(Cl)c2)nc1 (configuration not stated)	i	i	-6.5*	i	-33	i
Cc1cccc(OCc2n[nH]c(=S)n2C2CCCCC2)c1	i	i	-0.36	8*	-2	i
CC(=O)Nc1ccc(NC(=S)Nc2ccc(Br)cc2)cc1	i	i	-1.6	i	-14	6*
COc1ccccc1NC(=O)c1ccc(NC(=O)COC(=O)C2CC2C)cc1 (configuration not stated)	i	i	-0.52	i	-5	i
CCCSc1nc(C)cc(C)c1S(=O)(=O)c1ccccc1C	-7.5*	i	-1.4	i	-2	i
CN(C(=O)c1ccco1)c1nnc(C23CC4CC(CC(C4)C2)C3)s1	i	i	1.1	i	-12	i
Cn1c(-c2ccccc2)cnc1NCc1ccc(F)cc1	i	i	-4.9*	i	-5	i
Cn1c(=O)c2c(nc(N/N=C/c3ccc(OC(=O)c4ccco4)cc3)n2Cc2ccccc2Cl)n(C)c1=O	i	i	-0.53	i	-6	7*
C=CCCC(=O)N1CCCC(C(=O)c2cccc(OC)c2)C1 (configuration not stated)	i	i	0.25	i	1	i
CCOC(=O)C1CCCN(C(=O)c2ccc3c(=O)n(Cc4ccccc4OC)c(=S)[nH]c3c2)C1 (configuration not stated)	i	i	0.53	i	-10	i
CCCCCC/C(C)=C1/SC(=S)NC1=O	i	i	0.41	126*	59*	i
O=C(COc1ccc(-c2ccccc2)cc1)N/N=C/c1cc(O)ccc1Br	i	i	-0.65	i	-5	11*
COc1ccc2cc(C(=O)NCc3ccccc3)c(=Nc3ccc(C(=O)O)cc3)oc2c1	i	i	0.78	i	6.8*	i
c1ccc(-c2nnc(OCC3CCCO3)c3ccccc23)cc1 (configuration not stated)	i	i	3.6	i	-4	i
Cc1ccc2c(c1)-c1cc(C)nn1C(c1ccc3c(c1)OCO3)N2 (configuration not stated)	-7.6*	i	-0.43	i	-10	i
COc1cccc(NC(=O)c2ccccc2OCc2c(C)noc2C)c1	.	-11*	.	.	.	.
Cc1nc(=S)n(-c2ccccc2)[nH]1	i	i	-0.7	i	-5	i
CCN(CC(=O)Nc1ccc(NC(C)=O)cc1)C(=O)CN1C(=O)NC(C)(c2ccc3ccccc3c2)C1=O (configuration not stated)	.	i	.	.	.	.
